Most compounds without a hit are left out; they make up all but 3% or so of the library.
Beta2AR agonist = beta2AR agonists driving receptor internalization, primary screen, cell-based, FAP fluorogen, flow cytometry; AID 504454, 2011; response, % (concentration not given with the values); Beta-2 adrenergic receptor (Homo sapiens), P07550; Am2.2-beta2AR cells; actives 0.43% (n = 340,000);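 active = response above a set limit, near 3 SD of response in nonfluorescent compounds, cut at about 42% in these data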
ABHD5 PLIN5 PPI = ABHD5-PLIN5 interaction inhibitors, primary screen, cell lysate, split luciferase complementation, luminescence; inhibition, % at 4 µM; AID 602281, 2012; Split G. princeps luciferase complementation, 4 h; Perilipin-5 (Homo sapiens) + 1-acylglycerol-3-phosphate O-acyltransferase ABHD5 (Homo …; actives 0.78% (n = 360,000);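 active = inhibition above the mean inhibition across every tested compound plus 3 SD, cut at about 22% in these data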;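 note: 0% = DMSO only wells and the 100% control is not disclosed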
PfG6PD inh = PfG6PD enzyme inhibitors, primary screen, biochemical, fluorescence intensity, uHTS | glucose-6-phosphate dehydrogenase-6-phosphogluconolactonase (Plasmodium falciparum 3D7) | AID 504690, 2011 | PfGluPho enzyme, NADPH resazurin-diaphorase fluorescence | actives 0.78% (n = 350,000) | inhibition, % at 20 µM;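 active = inhibition reaching at least a set limit at 20 µM in the primary screen, cut at about 59% in these data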;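 note: 0% = DMSO wells with substrate and 100% = DMSO wells lacking glucose-6-phosphate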
MC4R antagonist = MC4R antagonists of cAMP signaling, primary screen, cell-based, TR-FRET, antagonist arm of biased-ligand search; Melanocortin receptor 4 (Homo sapiens), P32245; MC4R-expressing cells, MTII-stimulated cAMP, LANCE TR-FRET; inhibition, % at 6.5 µM; actives 0.48% (n = 360,000); AID 540295, 2011;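 active = inhibition above its plate's cutoff, the mean of tested wells on that plate plus 3 SD, cut at about 29% in these data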;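 note: 0% = Melanotan II alone and 100% = Melanotan II plus saturating MCL0020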
Target sequence (P32245 whole entry, looked up): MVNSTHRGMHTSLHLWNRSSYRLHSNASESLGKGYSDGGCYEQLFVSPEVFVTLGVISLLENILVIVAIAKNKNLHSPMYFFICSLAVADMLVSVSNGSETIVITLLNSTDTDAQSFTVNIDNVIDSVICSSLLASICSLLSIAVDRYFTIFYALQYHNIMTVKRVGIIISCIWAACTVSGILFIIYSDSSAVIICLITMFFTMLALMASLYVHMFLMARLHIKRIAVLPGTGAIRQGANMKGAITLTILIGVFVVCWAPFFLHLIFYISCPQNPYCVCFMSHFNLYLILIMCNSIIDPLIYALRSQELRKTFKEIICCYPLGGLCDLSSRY
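Material – human MC4R-expressing U2OS cells · Repeats – no replicates · Detection – TR-FRET with Eu-cAMP and labeled anti-cAMP, 671 nm · Times – compound 30 min, challenge 1 h, detection 1 h · Compound – single nominal compound dose of 6.5 µM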
MC4R ag barr = MC4R agonists recruiting beta-arrestin, primary screen, cell-based, luminescence, agonist arm of biased-ligand search; AID 540308, 2011; Melanocortin receptor 4 (Homo sapiens), P32245; U2OS MC4R beta-arrestin complementation; percent of melanotan II response, DMSO zero; actives 0.98% (n = 360,000); activation, % at 8.9 µM;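 active = activation above a per-plate cutoff, the mean activation of sample wells on that plate plus 3 SD, cut at about 8% in these data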
PfGluPho conf = PfG6PD inhibitors, hit retest, confirmation, biochemical, fluorescence intensity, single concentration; inhibition, % at 20 µM; recombinant PfGluPho, NADPH-diaphorase-resazurin fluorescence; shares compounds with PfG6PD inh; AID 504753, 2011; actives 34% (n = 2,400);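 active = inhibition of at least 50% at 20 µM in any single replicate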;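 note: 0% = DMSO with substrate and 100% = DMSO lacking glucose-6-phosphate substrate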
Diaph ctr 10uM = diaphorase inhibitors and chemical oxidizers, confirmation, counter-screen for P. falciparum G6PD inhibitor project, biochemical, fluorescence intensity, 10 µM NADPH; shares compounds with PfG6PD inh; actives 39% (n = 820); inhibition, % at 20 µM; diaphorase-coupled resazurin reduction, NADPH 10 uM; AID 504862, 2011;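 active = average inhibition reaching 50% or more with the compound at 20 µM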;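 note: resorufin red fluorescence formed as diaphorase reduces resazurin using NADPH; 0% = DMSO with enzyme and 100% = DMSO without enzyme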
Diaphorase 30uM = diaphorase inhibitors and chemical oxidizers, confirmation, counter-screen for P. falciparum G6PD inhibitor project, biochemical, fluorescence intensity, 30 µM NADPH; shares compounds with PfG6PD inh; inhibition, % at 20 µM; Diaphorase/resazurin coupled assay, resorufin fluorescence; actives 29% (n = 820);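 active = inhibition averaging 50% or more, tested at 20 µM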;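 note: 0% = DMSO with enzyme and 100% = DMSO wells lacking diaphorase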
Numbers without * were called inactive; nt = no result given; ! = repeats disagree.

SMILES	Beta2AR agonist	ABHD5 PLIN5 PPI	PfG6PD inh	MC4R antagonist	MC4R ag barr	PfGluPho conf	others
S=c1[nH]nc(COc2ccccc2)n1/N=C/c1ccccc1Cl	8	-7	13	26	4	nt
N#Cc1cc(N2CCCCC2)c([N+](=O)[O-])cc1C#N	-4	2	-3	3	0	nt
CCc1nc(Nc2cccc(O)c2)c2oc3ccccc3c2n1	9	-3	73*	0	2	12
Cc1ccc(S(=O)(=O)Nc2c(O)ccc3ccccc23)cc1	-3	-13	81*	0	-1	47
COc1ccc(S(=O)(=O)Nc2ccc(-n3cccc3)cc2)cc1	4	-13	-14	5	6	nt
CC(=O)NC1CC2CCCC(C1)N2C(=O)Nc1ccc(Cl)cc1 (centres undefined)	nt	-7	-8	1	-1	nt
Nc1ccc(S(=O)(=O)c2cc(O)c3ccccc3c2O)cc1	3	-6	103*	-9	-2	70*	Diaph ctr 10uM=33;Diaphorase 30uM=19
CCN1CCN(C(=S)c2ccc(Cl)c(Cl)c2)CC1	-1	-8	59*	-2	-3	55*	Diaph ctr 10uM=24;Diaphorase 30uM=-16
CCC(C)(C)n1nnnc1CN(Cc1ccc(Cl)cc1)Cc1ccco1	6	4	57	5	2	nt
CC(=O)Oc1ccc2c(=O)c(-c3ccccc3)coc2c1	-2	4	-3	-9	0	nt
CCCCCCCCC(=O)N/N=C/c1cccc(Br)c1	6	-1	81*	0	1	11
COc1ccccc1CN1C(=O)c2ccncc2C1=O	1	2	6	2	-2	nt
Cc1ccc(C(=O)Nc2ccc(Br)c(C(F)(F)F)c2)cc1	9	-6	69*	-2	6	9
CN(C(=O)c1cccc(NC(=O)Cc2cccc(NC(=O)C3CCN(C(=O)C4CCCC4)CC3)c2)c1)C1CC1	-3	-3	-6	6	0	nt
O=[N+]([O-])c1ccc(SCCc2ccncc2)cc1	-5	-2	68*!	10	0	13
O=C(COc1ccccc1)NCC(=O)N/N=C/c1cc(Br)ccc1OCc1ccccc1	8	14	81*	1	1	29
COc1ccc(C(=O)CNC2=NCCC2)cc1	1	-2	-1	-3	-2	nt
O=C(CNC(=O)c1cccs1)OCC(=O)c1ccc([N+](=O)[O-])cc1	5	-8	68*	22	-1	49*	Diaph ctr 10uM=-8;Diaphorase 30uM=-10
c1cnc2ccc3ncccc3c2c1	-7	0	5	11	0	nt
O=c1[nH]nc(CNc2ccc(O)cc2)c2ccccc12	-4	-5	59*	-6	-1	48*	Diaph ctr 10uM=1;Diaphorase 30uM=6
O=C(CSc1nc2ccccc2[nH]1)NC1CCCc2ccccc21 (centres undefined)	-14	3	64*	10	1	57*	Diaph ctr 10uM=42;Diaphorase 30uM=40

Bioassay records from PubChem.
